# According to ChEMBL document CHEMBL4689842, “EUbOPEN Chemogenomics Library wave 1” (2021):
# Tested on: Fibroblast
# Experiment: Multiplex assay against human fibroblast
# Type: toxicity, cell-based
# In short: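 Live cells were stained at seeding with Hoechst33342, BioTracker Green Microtubule Cytoskeleton Dye, MitoTracker Red and Annexin V Alexa Fluor 680, then imaged on a CQ1 microscope at 37°C and 5% CO2 after compound addition. CellPathfinder machine-learning gating split cells into Hoechst high-intensity objects or normal cells. Normal cells were split into healthy, pyknosed or fragmented nuclei, and pyknosed cells into mitotic or apoptotic. Tubulin, mitochondrial-mass and membrane-permeability phenotypes are per cents of healthy-nucleus cells.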
# [1] = 12 h, 1 µM, compound concentration 1 uM, replicate 1
# [2] = 12 h, 1 µM, compound concentration 1 uM, replicate 2
# [3] = 12 h, 10 µM, compound concentration 10 uM, replicate 1
# [4] = 12 h, 10 µM, compound concentration 10 uM, replicate 2
# [5] = 24 h, 1 µM, compound concentration 1 uM, replicate 1
# [6] = 24 h, 1 µM, compound concentration 1 uM, replicate 2
# [7] = 24 h, 10 µM, compound concentration 10 uM, replicate 1
# [8] = 24 h, 10 µM, compound concentration 10 uM, replicate 2
smiles,measurement,setting,value
Cl.Cn1c2c(c3ccc(Cl)c(Cl)c31)C(C#N)C1(CCNCC1)NC2=O (stereo not drawn),Population Apoptotic (%),[1],75%
same,Population Fragmented Nuclei (%),[1],35%
same,Population Healthy Nuclei (%),[1],51%
same,Population Hoechst High Intensity Objects (%),[1],11%
same,Population Membrane Permeable-Phenotype (%),[1],8%
same,Population Mitochondria Different-Phenotype (%),[1],2%
same,Population Mitotic Cells (%),[1],25%
same,Population Normal (%),[1],88%
same,Population Pyknosed Nuclei (%),[1],13%
same,Population Tubulin-Different-Phenotype (%),[1],6%
same,Total Cell Count,[1],332
same,Population Apoptotic (%),[2],50%
same,Population Fragmented Nuclei (%),[2],59%
same,Population Healthy Nuclei (%),[2],33%
same,Population Hoechst High Intensity Objects (%),[2],32%
same,Population Membrane Permeable-Phenotype (%),[2],9%
same,Population Mitochondria Different-Phenotype (%),[2],9%
same,Population Mitotic Cells (%),[2],50%
same,Population Normal (%),[2],67%
same,Population Pyknosed Nuclei (%),[2],6%
same,Population Tubulin-Different-Phenotype (%),[2],9%
same,Total Cell Count,[2],92
same,Population Apoptotic (%),[3],64%
same,Population Fragmented Nuclei (%),[3],44%
same,Population Healthy Nuclei (%),[3],40%
same,Population Hoechst High Intensity Objects (%),[3],19%
same,Population Membrane Permeable-Phenotype (%),[3],8%
same,Population Mitochondria Different-Phenotype (%),[3],6%
same,Population Mitotic Cells (%),[3],35%
same,Population Normal (%),[3],80%
same,Population Pyknosed Nuclei (%),[3],14%
same,Population Tubulin-Different-Phenotype (%),[3],37%
same,Total Cell Count,[3],482
same,Population Apoptotic (%),[4],40%
same,Population Fragmented Nuclei (%),[4],48%
same,Population Healthy Nuclei (%),[4],39%
same,Population Hoechst High Intensity Objects (%),[4],23%
same,Population Membrane Permeable-Phenotype (%),[4],5%
same,Population Mitochondria Different-Phenotype (%),[4],2%
same,Population Mitotic Cells (%),[4],60%
same,Population Normal (%),[4],76%
same,Population Pyknosed Nuclei (%),[4],11%
same,Population Tubulin-Different-Phenotype (%),[4],73%
same,Total Cell Count,[4],112
same,Population Apoptotic (%),[5],67%
same,Population Fragmented Nuclei (%),[5],38%
same,Population Healthy Nuclei (%),[5],50%
same,Population Hoechst High Intensity Objects (%),[5],15%
same,Population Membrane Permeable-Phenotype (%),[5],4%
same,Population Mitochondria Different-Phenotype (%),[5],3%
same,Population Mitotic Cells (%),[5],32%
same,Population Normal (%),[5],84%
same,Population Pyknosed Nuclei (%),[5],10%
same,Population Tubulin-Different-Phenotype (%),[5],4%
same,Total Cell Count,[5],379
same,Population Apoptotic (%),[6],0%
same,Population Fragmented Nuclei (%),[6],67%
same,Population Healthy Nuclei (%),[6],31%
same,Population Hoechst High Intensity Objects (%),[6],29%
same,Population Membrane Permeable-Phenotype (%),[6],9%
same,Population Mitochondria Different-Phenotype (%),[6],0%
same,Population Mitotic Cells (%),[6],100%
same,Population Normal (%),[6],70%
same,Population Pyknosed Nuclei (%),[6],1%
same,Population Tubulin-Different-Phenotype (%),[6],19%
same,Total Cell Count,[6],95
same,Population Apoptotic (%),[7],61%
same,Population Fragmented Nuclei (%),[7],28%
same,Population Healthy Nuclei (%),[7],55%
same,Population Hoechst High Intensity Objects (%),[7],37%
same,Population Membrane Permeable-Phenotype (%),[7],6%
same,Population Mitochondria Different-Phenotype (%),[7],10%
same,Population Mitotic Cells (%),[7],38%
same,Population Normal (%),[7],62%
same,Population Pyknosed Nuclei (%),[7],15%
same,Population Tubulin-Different-Phenotype (%),[7],38%
same,Total Cell Count,[7],492
same,Population Apoptotic (%),[8],87%
same,Population Fragmented Nuclei (%),[8],42%
same,Population Healthy Nuclei (%),[8],42%
same,Population Hoechst High Intensity Objects (%),[8],43%
same,Population Membrane Permeable-Phenotype (%),[8],9%
same,Population Mitochondria Different-Phenotype (%),[8],14%
same,Population Mitotic Cells (%),[8],12%
same,Population Normal (%),[8],56%
same,Population Pyknosed Nuclei (%),[8],16%
same,Population Tubulin-Different-Phenotype (%),[8],42%
same,Total Cell Count,[8],89
